The list is not random: actives were taken first. Their share in the collection is about 4%.
TAAR1 antagonist: antagonists of human TAAR1; CHO RD-HGA16 TAAR1, Fluo-8 calcium fluorescence, antagonist; inhibition, % at 3 µM; 1.5% of 360,000 active; AID 624466;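 active means inhibition above a per-plate cutoff, the mean inhibition of test compounds on that plate plus 3 SD, cut at about 49% in these data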;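 further: 0% = DMSO plus EC80 beta-PEA response and 100% = DMSO alone without agonist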
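Test system – hTAAR1-expressing CHO RD-HGA16 cells, Gα16-coupled · Also added – β-PEA at EC80 concentration, post-compound challenge · Compound – 3 µM, single point · Incubation – dye loading 75 min at 37 °C, then 30 min room temperature · Measured by – Fluo-8 intracellular calcium dye fluorescence, real-time kinetic reads · Benchmarks – vehicle and agonist controls · Replicates – singlicate, one well per test compound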
OX1R antag-1: blocks the human orexin 1 receptor. O43613. CHO/OX1R cells, Fluo-8 calcium fluorescence, orexin A. inhibition, % at 5 µM. 0.43% of 330,000 active. AID 434989;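 active means inhibition above its plate's threshold, mean inhibition of all tested compounds on the plate plus 3 SD, cut at about 37% in these data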;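 further: 0% = orexin A challenge wells and 100% = SB-334867-A antagonist wells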
Target sequence (O43613 whole entry, looked up): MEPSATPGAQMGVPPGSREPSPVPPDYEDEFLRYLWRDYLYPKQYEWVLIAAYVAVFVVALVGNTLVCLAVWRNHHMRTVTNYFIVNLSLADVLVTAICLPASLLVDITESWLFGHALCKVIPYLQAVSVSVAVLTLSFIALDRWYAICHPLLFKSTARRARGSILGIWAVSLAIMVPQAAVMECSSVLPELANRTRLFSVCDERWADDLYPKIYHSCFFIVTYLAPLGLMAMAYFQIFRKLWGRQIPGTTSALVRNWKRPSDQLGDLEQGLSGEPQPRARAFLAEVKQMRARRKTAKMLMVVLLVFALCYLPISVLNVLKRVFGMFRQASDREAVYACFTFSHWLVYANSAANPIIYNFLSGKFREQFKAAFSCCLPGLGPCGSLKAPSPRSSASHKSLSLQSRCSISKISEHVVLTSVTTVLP
TAAR1 agonist: human TAAR1 agonism | CHO RD-HGA16 TAAR1, Fluo-8 calcium fluorescence; vehicle wells 0%, saturating PEA agonist 100% | activation, % at 3 µM | 0.99% of 360,000 active;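 active means activation above the mean activation of all test compounds in the run plus 3 SD, cut at about 38% in these data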
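Test system: RD-HGA16 (CHO) cells co-expressing Gα16 and hTAAR1 / Benchmarks: DMSO vehicle as 0%, PEA at EC100 as 100% / Repeats: no replicates (n 1) / Measure: % activation from peak over basal fluorescence ratio, DMSO-to-PEA scaled / Timing: 17-24 h plating, Fluo-8 75 min 37 °C, 30 min RT / Technique: kinetic Fluo-8 calcium fluorescence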
OX1R antag-2: OX1R (human) antagonism; inhibition, % at 6.6 µM; 1.8% of 330,000 active; O43613; OX1R-expressing cells, FRET antagonist read-out; AID 485270; in the data active means inhibition mostly above about 38%, no sharp cut-off; inactive means mostly below about 40%;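 further: 0% = agonist challenge alone and 100% = reference antagonist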
NTR1 ag: agonists of human neurotensin receptor NTR1; P30989; AID 493036; NTR1-U2OS beta-arrestin-GFP spot imaging, agonist mode; activation, % at 20 µM; 0.17% of 330,000 active;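 active means activation at or above 40% of the spot to cytoplasm intensity ratio, with at least 20 cells analyzed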;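 further: 0% = DMSO without peptide and 100% = 100 nM NTR1 peptide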
CHO parental Ca: counter-screen: ATP calcium response change in parental CHO cells; parental CHO-K1, ATP-induced calcium, Fluo-8 fluorescence; AID 463079; 0.63% of 330,000 active; inhibition, % at 5.6 µM;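 active means inhibition above that plate's mean sample inhibition plus 3 SD, cut at about 26% in these data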;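 further: 0% = ATP-challenged DMSO wells and 100% = DMSO wells without ATP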
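Assay system: parental CHO cells; Read-out basis: percent inhibition of ATP-evoked calcium rise, normalized to controls; Benchmarks: ATP and no-ATP DMSO wells; Compound dosing: single nominal dose of 5.6 µM per compound; Signal: Fluo-8 calcium dye fluorescence; Also added: ATP as calcium-mobilizing challenge; Repeats: singlicate.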
TAAR1 ag conf: human TAAR1 agonism, confirmed; shares compounds with TAAR1 agonist; 82% of 2,400 active; CHO RD-HGA16 TAAR1, Fluo-8 calcium fluorescence; scaled: DMSO 0%, maximal phenethylamine 100%; activation, % at 3 µM;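 active means activation above a cutoff set at the run's mean compound activation plus 3 SD, cut at about 39% in these data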
Ga16 ag counter: counter-screen for TAAR1 agonists: nonselective agonists in parental cells; CHO-Ga16 parental, Fluo-8 calcium fluorescence; normalized to maximal ATP response, DMSO zero; shares compounds with TAAR1 agonist; activation, % at 3 µM; 50% of 2,400 active; AID 651787;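 active means activation above the run cutoff, the mean activation over all tested wells plus 3 SD, cut at about 12% in these data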;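 further: 0% = DMSO wells and 100% = maximal ATP response on the peak over basal ratio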
TAAR1 desens: counter-screen for human TAAR1 agonists: agonists that desensitize TAAR1; shares compounds with TAAR1 agonist; CHO RD-HGA16 hTAAR1, Fluo-8 calcium, beta-PEA response inhibition; inhibition, % at 3 µM; 46% of 2,400 active;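 active means inhibition above the run cutoff, the mean inhibition of all test compounds plus 3 SD, cut at about 49% in these data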;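 further: beta-PEA stimulus applied at its EC80; loss of beta-PEA calcium signal after compound pretreatment read as receptor desensitization; 0% = DMSO with beta-PEA at EC80 and 100% = DMSO alone without agonist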
Ga16 nonsel ant: counter-screen for TAAR1 agonists: nonselective Ga16 antagonists; shares compounds with TAAR1 agonist; CHO-Ga16 ATP-induced calcium, Fluo-8 fluorescence; inhibition, % at 3 µM; 39% of 2,400 active; AID 651952;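 active means inhibition above the plate's mean compound inhibition plus 3 SD, computed per plate, cut at about 22% in these data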;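 further: 0% = EC80 ATP with DMSO and 100% = DMSO wells without ATP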
* = called active by the depositor; · = no result shown.

SMILES | TAAR1 antagonist | OX1R antag-1 | TAAR1 agonist | OX1R antag-2 | NTR1 ag | CHO parental Ca | TAAR1 ag conf | Ga16 ag counter | TAAR1 desens | Ga16 nonsel ant
O=C(NN1C(=O)C2C(c3ccccc3)C=CC(c3ccccc3)C2C1=O)c1ccncc1 (stereo unspecified) | 24.4 | 9.3 | 46.6* | 11.1 | 1.6 | -4.2 | 18.1 | 16.0* | 17.3 | 8.8
Cc1cc(CN2CCCC(CO)(Cc3cccc(Cl)c3)C2)n[nH]1 (stereo unspecified) | -7.2 | -18.0 | 1.8 | 10.9 | -1.5 | -15.8 | · | · | · | ·
CCOC(=O)C1=C(C(=O)OCC)C2N(Cc3ccc(Br)cc3)c3ccccc3[C@@]23C[C@@H](C(=O)OC)N(S(=O)(=O)c2ccc(OC)cc2)C3=N1 (stereo partly specified) | 3.8 | · | 1.0 | · | · | · | · | · | · | ·
CC(=O)N1CCc2c(sc(NC(=O)c3ccc([N+](=O)[O-])o3)c2C#N)C1 | -18.2 | · | 15.5 | · | · | · | · | · | · | ·
Cn1c(=O)c2c(nc(Oc3ccc(-c4ccccc4)cc3)n2C)n(C)c1=O | -15.0 | 5.0 | 24.3 | 2.6 | 14.5 | -0.6 | · | · | · | ·
Cc1ccc(N2C(N)=C(C#N)C(c3cccs3)C3=C2CC(C)(C)CC3=O)cc1 (stereo unspecified) | -12.1 | -35.3 | 45.4* | 8.7 | 6.6 | -33.9 | 39.0* | 11.9* | 0.2 | 5.2
COc1ccc(S(=O)(=O)N2CCCC2CNC(=O)C(=O)NCCc2ccccc2)cc1 (stereo unspecified) | 96.7* | -8.4 | 92.0* | 39.2* | -0.1 | -16.2 | 86.6* | 9.9 | 86.6* | 30.0*
CCc1nnc(NC(=O)C2Cc3ccccc3CN2S(=O)(=O)CC)s1 (stereo unspecified) | 10.1 | -36.7 | -0.1 | 19.4 | -0.9 | -4.9 | · | · | · | ·
COc1ccc(CC(N)c2csc(NC(=O)c3cc(C(C)(C)C)oc3C)n2)cc1 (stereo unspecified) | 28.3 | · | 48.0* | · | · | · | 29.6 | 30.1* | 40.1 | 51.0*
O=C1S/C(=C\c2ccc(N3CCOCC3)o2)C(=O)N1c1ccccc1 | 82.9* | -19.3 | 208.9* | 16.2 | -2.8 | -3.8 | 140.4* | 162.7* | 81.6* | 87.4*
O=C(CNC(=O)c1ccccc1Br)N/N=C/c1cc(Br)ccc1O | 5.7 | -32.9 | 22.7 | 14.4 | -1.5 | -15.2 | · | · | · | ·
CCOC(=O)CN1C(=O)CC(c2ccccc2)C1=O (stereo unspecified) | -16.2 | 3.7 | 1.3 | 14.5 | 0.7 | -2.6 | · | · | · | ·
O=C(O)/C=C/C(=O)NCCc1ccc(Cl)cc1 | 44.2 | -4.0 | 75.7* | 5.0 | 0.4 | -8.6 | 97.1* | 6.6 | 66.8* | -3.9
CC1Cn2c(nc(=O)c3c2NCN(CCc2ccccc2)C3)S1 (stereo unspecified) | 3.9 | 6.3 | 52.8* | 9.1 | 0.8 | 6.4 | 45.7* | 5.8 | 7.1 | 3.4
Cc1cccc(C(=O)NC(=S)Nc2c(C)n(C)n(-c3ccccc3)c2=O)c1 | 2.9 | -16.3 | 2.2 | -0.2 | · | -9.9 | · | · | · | ·
COc1cccc(-c2c(C(=O)N/N=C(\C)c3cccs3)nnn2-c2nonc2N)c1 | 86.9* | -22.4 | 140.3* | 27.9 | 8.0 | -26.7 | 115.0* | 83.9* | 77.9* | 27.6*
C=CCN1C(=O)c2n[nH]c(C)c2C1c1ccc(C)cc1 (stereo unspecified) | -1.3 | · | 0.3 | · | · | · | · | · | · | ·
Cc1ccc(CC2(OCCN(C)C)CCC(C(C)(C)C)CC2)cc1 (stereo unspecified) | 23.2 | · | 63.4* | · | · | · | 85.1* | 44.5* | 75.4* | 41.2*
COc1ccccc1CCNC(=O)C(=O)NCC1OCCN1S(=O)(=O)c1cccs1 (stereo unspecified) | -4.5 | 2.9 | 71.6* | 33.5 | -0.6 | -5.8 | 73.9* | 0.8 | 36.1 | 15.6

Bioassay records (PubChem)
